From ChEMBL document CHEMBL1142338, “Design, synthesis, cytoselective toxicity, structure-activity relationships, and pharmacophore of thiazolidinone derivatives targeting drug-resistant lung cancer cells” (J Med Chem, 2008)

What was measured:
[1] = Anticancer activity against human NHFB cells; format: ADME, cell-based
Method in brief: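 Normal human fibroblasts (NHFB) were kept in DMEM with 10% heat-inactivated FCS, penicillin and streptomycin, at 37 C in 5% CO2. They were seeded in 96-well plates and treated next day, with DMSO below 1% and a matched DMSO control. Sulforhodamine B readout was at 72 h, with viability taken relative to control. IC50 came from four-parameter logistic fits; unreached values were recorded as >100 µM because of the solubility/DMSO limit.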

NCI-H460 [2] = experiment: Anticancer activity against human H460 cells; format: functional, cell-based
Method in brief: (§1)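 H460 and the paclitaxel-resistant, P-gp-overexpressing H460taxR line were grown in RPMI 1640 with 10% heat-inactivated FCS, penicillin and streptomycin, at 37 C in 5% CO2. Cells were seeded in 96-well plates, dosed next day from DMSO stocks (DMSO <1%, matched DMSO control), and stained with sulforhodamine B at 72 h. IC50 came from four-parameter logistic fits; at least three experiments.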

NCI-H460 [3] = experiment: Anticancer activity against paclitaxel resistant variant human H460 cells; format: functional, cell-based; method in brief: as §1

Compound	IC50 [1] [µM]	IC50 (NCI-H460 [2]) [nM]	IC50 (NCI-H460 [3]) [nM]
CC(=O)Nc1ccc(/C=C2/S/C(=N/c3cccc(Cl)c3)NC2=O)cc1	> 100	1190	1250
COc1ccc(N=C2NC(=O)/C(=C\c3ccc(N(C)C)cc3)S2)cc1	> 100	2520	1600
CN(C)c1ccc(/C=C2/SC(=Nc3ccccc3Cl)NC2=O)cc1	> 100	730	880
CN(C)c1ccc(/C=C2/SC(=Nc3ccccc3)NC2=O)cc1	> 100	500	210

Second part, the compound after the results:

IC50 [1] [µM]	IC50 (NCI-H460 [2]) [nM]	IC50 (NCI-H460 [3]) [nM]	Compound
> 100	940	820	Cc1ccc(N=C2NC(=O)/C(=C\c3ccc(N(C)C)cc3)S2)cc1
> 100	1320	1080	CN(C)c1ccc(/C=C2/SC(=Nc3ccc(O)cc3)NC2=O)cc1
> 100	650	540	Cc1ccccc1/N=C1\NC(=O)/C(=C\c2ccc(N(C)C)cc2)S1
> 100	1850	1180	O=C1N/C(=N\c2ccc(Cl)cc2)S/C1=C/c1ccccc1O
> 100	2890	2930	CN(C)c1ccc(/C=C2/S/C(=N/c3ccc(Cl)cc3)NC2=O)cc1
195	1780	1700	COc1ccc(/C=C2/S/C(=N/c3ccccc3C)NC2=O)cc1
